# Measured values from ChEMBL document CHEMBL1157034, “Synthesis of 1-benzyl-3-(5-hydroxymethyl-2-furyl)selenolo[3,2-c]pyrazole derivatives as new anticancer agents” (Eur J Med Chem, 2010).
# Tests used:
# UO-31 = experiment: Antitumor activity against human UO31 cells after 48 hrs by MTT assay; assay type: functional; details: UO-31, 48 h
# NCI/ADR-RES = experiment: Antitumor activity against human NCI/ADR-RES cells after 48 hrs by MTT assay; assay type: functional
# SW-620 = experiment: Antitumor activity against human SW620 cells after 48 hrs by MTT assay; assay type: functional; details: SW-620, 48 h
# DU-145 = experiment: Antitumor activity against human DU145 cells after 48 hrs by MTT assay; assay type: functional; details: DU-145, 48 h
# A498 = experiment: Antitumor activity against human A498 cells after 48 hrs by MTT assay; assay type: functional; details: A498, 48 h
# Summary of the method: (§1)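 Cells grown at 37 °C in humidified 5% CO2, seeded at 1×10^4 cells/well, and allowed to attach for 24 h. They were then exposed to a range of concentrations for 48 h, washed with PBS, and given 1 mg/ml MTT for 2 h. Formazan was dissolved in DMSO and read at 570 nm.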
# OVCAR-3 = experiment: Antitumor activity against human OVCAR-3 cells after 48 hrs by MTT assay; assay type: functional; details: OVCAR-3, 48 h
# [1] = Antitumor activity against human […] cells after 48 hrs by MTT assay; assay type: functional
# NCI-H226 = experiment: Antitumor activity against human NCI-H226 cells after 48 hrs by MTT assay; assay type: functional, cell-based; details: NCI-H226, 48 h; summary of the method: as §1
# Malme-3M = experiment: Antitumor activity against human MALME-3M cells after 48 hrs by MTT assay; assay type: functional
# RXF 393 = experiment: Antitumor activity against human RXF393 cells after 48 hrs by MTT assay; assay type: functional; details: RXF 393, 48 h
# SF-268 = experiment: Antitumor activity against human SF268 cells after 48 hrs by MTT assay; assay type: functional; details: SF-268, 48 h
# HOP-92 = experiment: Antitumor activity against human HOP92 cells after 48 hrs by MTT assay; assay type: functional; details: HOP-92, 48 h
# SF-539 = experiment: Antitumor activity against human SF539 cells after 48 hrs by MTT assay; assay type: functional; details: SF-539, 48 h
# SK-MEL-5 = experiment: Antitumor activity against human SK-MEL-5 cells after 48 hrs by MTT assay; assay type: functional; details: SK-MEL-5, 48 h
# TK-10 = experiment: Antitumor activity against human TK10 cells after 48 hrs by MTT assay; assay type: functional; details: TK-10, 48 h
# HCT-15 = experiment: Antitumor activity against human HCT15 cells after 48 hrs by MTT assay; assay type: functional; details: HCT-15, 48 h
# HCC 2998 = experiment: Antitumor activity against human HCC2998 cells after 48 hrs by MTT assay; assay type: functional; details: HCC 2998, 48 h
# [2] = Antitumor activity against human Hs 578T cells after 48 hrs by MTT assay; assay type: functional
# HL-60(TB) = experiment: Antitumor activity against human HL-60(TB) cells after 48 hrs by MTT assay; assay type: functional; details: HL-60, 48 h
# UACC-257 = experiment: Antitumor activity against human UACC257 cells after 48 hrs by MTT assay; assay type: functional; details: UACC-257, 48 h
# HOP-62 = experiment: Antitumor activity against human HOP62 cells after 48 hrs by MTT assay; assay type: functional; details: HOP-62, 48 h
# PC-3 = experiment: Antitumor activity against human PC3 cells after 48 hrs by MTT assay; assay type: functional; details: PC-3, 48 h
# CCRF-CEM = experiment: Antitumor activity against human CCRF-CEM cells after 48 hrs by MTT assay; assay type: functional
# T47D = experiment: Antitumor activity against human T47D cells after 48 hrs by MTT assay; assay type: functional
# [3] = read-out: pLC50 (the source's name) (converted)
structure (smiles),measurement,setting,value
OCc1ccc(-c2nn(Cc3ccccc3)c3cc[se]c23)o1,GI50,UO-31; read-out: pGI50 (converted),41.7 µM
same,CC50,UO-31; [3],> 100 µM
same,TGI,UO-31; read-out: pTGI,> 100 µM
same,GI50,NCI/ADR-RES; read-out: pGI50 (converted),25.7 µM
same,CC50,NCI/ADR-RES; [3],> 100 µM
same,TGI,NCI/ADR-RES; read-out: pTGI,> 100 µM
same,GI50,SW-620,35.5 µM
same,CC50,SW-620; [3],> 100 µM
same,TGI,SW-620; read-out: pTGI,> 100 µM
same,GI50,DU-145; read-out: pGI50 (converted),45.7 µM
same,CC50,DU-145; [3],> 100 µM
same,TGI,DU-145; read-out: pTGI,> 100 µM
same,GI50,A498; read-out: pGI50 (converted),0.162 µM
same,CC50,A498; read-out: pLC50 (converted),0.631 µM
same,TGI,A498; read-out: pTGI,0.324 µM
same,GI50,OVCAR-3,13.2 µM
same,CC50,OVCAR-3; [3],> 100 µM
same,TGI,OVCAR-3; read-out: pTGI (converted),79.4 µM
same,GI50,[1],22.4 µM
same,CC50,[1]; [3],> 100 µM
same,TGI,[1]; read-out: pTGI,> 100 µM
same,GI50,NCI-H226,0.316 µM
same,TGI,NCI-H226; read-out: pTGI (converted),0.977 µM
same,GI50,Malme-3M,25.7 µM
same,CC50,Malme-3M; [3],> 100 µM
same,TGI,Malme-3M; read-out: pTGI,> 100 µM
same,GI50,RXF 393; read-out: pGI50 (converted),11.5 µM
same,CC50,RXF 393; [3],> 100 µM
same,TGI,RXF 393; read-out: pTGI,51.3 µM
same,GI50,SF-268,40.7 µM
same,CC50,SF-268; [3],> 100 µM
same,TGI,SF-268; read-out: pTGI,> 100 µM
same,GI50,HOP-92,18.2 µM
same,CC50,HOP-92; [3],> 100 µM
same,TGI,HOP-92; read-out: pTGI (converted),79.4 µM
same,GI50,SF-539,27.5 µM
same,CC50,SF-539; [3],> 100 µM
same,TGI,SF-539; read-out: pTGI,> 100 µM
same,GI50,SK-MEL-5,31.6 µM
same,CC50,SK-MEL-5; [3],> 100 µM
same,TGI,SK-MEL-5; read-out: pTGI (converted),89.1 µM
same,GI50,TK-10; read-out: pGI50 (converted),1.7 µM
same,CC50,TK-10; [3],> 100 µM
same,TGI,TK-10; read-out: pTGI,> 100 µM
same,GI50,HCT-15,30.2 µM
same,CC50,HCT-15; [3],> 100 µM
same,TGI,HCT-15; read-out: pTGI,> 100 µM
same,GI50,HCC 2998,32.4 µM
same,CC50,HCC 2998; [3],> 100 µM
same,TGI,HCC 2998; read-out: pTGI,> 100 µM
same,GI50,[2],20 µM
same,CC50,[2]; [3],> 100 µM
same,TGI,[2]; read-out: pTGI (converted),74.1 µM
same,GI50,HL-60(TB),19.5 µM
same,CC50,HL-60(TB); [3],> 100 µM
same,TGI,HL-60(TB); read-out: pTGI (converted),49 µM
same,GI50,UACC-257,18.2 µM
same,CC50,UACC-257; [3],> 97.7 µM
same,TGI,UACC-257; read-out: pTGI (converted),41.7 µM
same,GI50,HOP-62,39.8 µM
same,CC50,HOP-62; [3],> 100 µM
same,TGI,HOP-62; read-out: pTGI,> 100 µM
same,GI50,PC-3; read-out: pGI50 (converted),27.5 µM
same,CC50,PC-3; [3],> 100 µM
same,TGI,PC-3; read-out: pTGI,> 100 µM
same,GI50,CCRF-CEM,24.5 µM
same,CC50,CCRF-CEM; [3],> 100 µM
same,TGI,CCRF-CEM; read-out: pTGI,> 100 µM
same,GI50,T47D,21.4 µM
same,CC50,T47D; [3],> 100 µM
same,TGI,T47D; read-out: pTGI (converted),89.1 µM
